The values that follow come from ChEMBL document CHEMBL2429711, “[(11)C]MK-4232: The First Positron Emission Tomography Tracer for the Calcitonin Gene-Related Peptide Receptor” (ACS Med Chem Lett, 2013).

One may read the fraction unbound as free concentration divided by total concentration. The efflux ratio is the permeability from basolateral to apical divided by that in the opposite direction, in the common usage. The logD is lipophilicity at a set pH, counting ionised and neutral species. One may read the Papp as a coefficient for how fast a substance crosses the barrier. As a reminder, the Ki is a dissociation constant, usually derived from enzyme kinetics or from competition with a known ligand. As a reminder, the IC50 is the concentration needed to halve the response being measured.

A value given as a limit tells only on which side of the number the result lay.

Series [1] in a line: Ratio of AUC in rhesus monkey CSF to AUC in rhesus monkey plasma. The format is ADME, Macaca mulatta. The method, boiled down: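 Cisterna magna-ported rhesus monkeys dosed; CSF AUC divided by plasma AUC.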
Series [2] is described as follows: Fraction unbound in monkey plasma by equillibrium dialysis method. The series is classed as ADME, cell-free, Macaca mulatta. The settings on record: rhesus monkey. The method, boiled down: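 Plasma unbound fraction by equilibrium dialysis.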
Another series concerns the target MDR1 (ABCB1) (Homo sapiens, UniProt P08183). As to the kind of experiment: Efflux ratio of human MDR1-mediated drug transport from basolateral to apical side over apical to basolateral side in pig LLC cells expressing human MDR1 at 5 uM. The series is classed as ADME, cell-based. The settings on record: LLC-PK1. The method, boiled down: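 P-gp transport ratio BA/AB in LLC-MDR1 cells, test compound at 5 μM.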

Series [3] is described as follows: Drug uptake in iv dosed rhesus monkey white matter after 80 mins. The format is ADME, organism-based, Macaca mulatta. To be noted: in vivo. In outline:
(§1)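 Anesthetized rhesus monkeys given [11C]-tracer i.v.; PET specific uptake value (SUV) read in cerebellum or white matter at 80 min postdose.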

A short description of series [4]: Drug uptake in iv dosed rhesus monkey cerebellum after 80 mins. The settings on record: in vivo. The series is classed as ADME, organism-based, Macaca mulatta. The method, boiled down:
as §1

Series [5] can be described thus: Lipophilicity, log D of the compound at pH 7.0 by HPLC analysis. The format is physicochemical. To be noted: buffer. The method, boiled down: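 logD measured by HPLC at pH 7.0.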
Series [6] can be described thus: Apparent passive permeability across pig LLC-PK1 cells. The format is ADME, cell-based, Sus scrofa. The method, boiled down:
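Permeability measured in control LLC-PK1 cells.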

In series [7] the target is T1, Calcitonin gene-related peptide type 1 receptor (Homo sapiens, UniProt O60894+Q16602). Put plainly: Displacement of [125I]-hCGRP from human CGRP receptor expressed in HEK293 cells. The format is cell-based. The method, boiled down: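 Ki for inhibition of 125I-hCGRP binding; membranes from HEK293 cells stably expressing human CLR/RAMP1; replicate number given per value.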
T1 sequence (Q16602 whole entry, one chain of several): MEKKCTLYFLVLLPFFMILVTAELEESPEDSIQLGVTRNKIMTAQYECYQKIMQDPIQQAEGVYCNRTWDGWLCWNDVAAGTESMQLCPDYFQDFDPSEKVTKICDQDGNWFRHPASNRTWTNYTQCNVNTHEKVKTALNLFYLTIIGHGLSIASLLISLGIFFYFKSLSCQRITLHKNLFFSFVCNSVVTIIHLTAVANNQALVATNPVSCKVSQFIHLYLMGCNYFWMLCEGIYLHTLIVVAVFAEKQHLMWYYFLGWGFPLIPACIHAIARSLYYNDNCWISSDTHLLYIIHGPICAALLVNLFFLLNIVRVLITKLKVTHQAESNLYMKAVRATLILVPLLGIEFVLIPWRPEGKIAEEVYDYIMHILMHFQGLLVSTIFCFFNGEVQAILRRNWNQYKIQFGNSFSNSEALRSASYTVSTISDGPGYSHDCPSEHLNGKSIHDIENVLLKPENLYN

The test system of series [8] is CGRP receptor (Macaca mulatta). Put plainly: Ratio of drug uptake in iv dosed rhesus monkey cerebellum to drug uptake in iv dosed rhesus monkey white matter. To be noted: in vivo.
The target in series [9] is Calcitonin gene-related peptide type 1 receptor (Homo sapiens) (UniProt Q16602). Put plainly: Ratio of IC50 for CGRP receptor (unknown origin) to IC50 for CGRP receptor (unknown origin) in presence of human serum.
Sequence of Calcitonin gene-related peptide type 1 receptor (Homo sapiens) (Q16602 whole entry): as the sequence (Q16602 whole entry, one chain of several) above
The target of series [10] is T1, Calcitonin gene-related peptide type 1 receptor. Put plainly: Antagonist activity at CGRP receptor (unknown origin) by cell based cAMP assay in presence of human serum. The series is classed as functional. In outline: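 cAMP functional antagonism measured with 50% human serum added.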
On the technique in general: Cyclic AMP is a second messenger, typically raised through Gs and lowered through Gi signalling.

The target is the same in series [11]. As to the kind of experiment: Antagonist activity at CGRP receptor (unknown origin) by cell based cAMP assay. The series is classed as functional.
Series [12] is described as follows: Binding affinity to rhesus monkey CGRP receptor by radioligand binding assay. The arrangement: species or system Macaca mulatta.
Series [13] is described as follows: Fraction unbound in rhesus monkey CSF. The series is classed as ADME, Macaca mulatta, Cerebrospinal fluid.
The species entered for the next series is Macaca mulatta. As to the kind of experiment: Binding affinity to rhesus monkey cerebellum CGRP receptor. The series is classed as tissue-based.
Series [14] concerns the target Calcitonin gene-related peptide type 1 receptor (Homo sapiens) (UniProt Q16602). Put plainly: Ratio of Bmax to Ki for human CGRP receptor expressed in HEK293 cells. The series is classed as cell-based.

Sequence of MDR1 (ABCB1) (P08183 whole entry): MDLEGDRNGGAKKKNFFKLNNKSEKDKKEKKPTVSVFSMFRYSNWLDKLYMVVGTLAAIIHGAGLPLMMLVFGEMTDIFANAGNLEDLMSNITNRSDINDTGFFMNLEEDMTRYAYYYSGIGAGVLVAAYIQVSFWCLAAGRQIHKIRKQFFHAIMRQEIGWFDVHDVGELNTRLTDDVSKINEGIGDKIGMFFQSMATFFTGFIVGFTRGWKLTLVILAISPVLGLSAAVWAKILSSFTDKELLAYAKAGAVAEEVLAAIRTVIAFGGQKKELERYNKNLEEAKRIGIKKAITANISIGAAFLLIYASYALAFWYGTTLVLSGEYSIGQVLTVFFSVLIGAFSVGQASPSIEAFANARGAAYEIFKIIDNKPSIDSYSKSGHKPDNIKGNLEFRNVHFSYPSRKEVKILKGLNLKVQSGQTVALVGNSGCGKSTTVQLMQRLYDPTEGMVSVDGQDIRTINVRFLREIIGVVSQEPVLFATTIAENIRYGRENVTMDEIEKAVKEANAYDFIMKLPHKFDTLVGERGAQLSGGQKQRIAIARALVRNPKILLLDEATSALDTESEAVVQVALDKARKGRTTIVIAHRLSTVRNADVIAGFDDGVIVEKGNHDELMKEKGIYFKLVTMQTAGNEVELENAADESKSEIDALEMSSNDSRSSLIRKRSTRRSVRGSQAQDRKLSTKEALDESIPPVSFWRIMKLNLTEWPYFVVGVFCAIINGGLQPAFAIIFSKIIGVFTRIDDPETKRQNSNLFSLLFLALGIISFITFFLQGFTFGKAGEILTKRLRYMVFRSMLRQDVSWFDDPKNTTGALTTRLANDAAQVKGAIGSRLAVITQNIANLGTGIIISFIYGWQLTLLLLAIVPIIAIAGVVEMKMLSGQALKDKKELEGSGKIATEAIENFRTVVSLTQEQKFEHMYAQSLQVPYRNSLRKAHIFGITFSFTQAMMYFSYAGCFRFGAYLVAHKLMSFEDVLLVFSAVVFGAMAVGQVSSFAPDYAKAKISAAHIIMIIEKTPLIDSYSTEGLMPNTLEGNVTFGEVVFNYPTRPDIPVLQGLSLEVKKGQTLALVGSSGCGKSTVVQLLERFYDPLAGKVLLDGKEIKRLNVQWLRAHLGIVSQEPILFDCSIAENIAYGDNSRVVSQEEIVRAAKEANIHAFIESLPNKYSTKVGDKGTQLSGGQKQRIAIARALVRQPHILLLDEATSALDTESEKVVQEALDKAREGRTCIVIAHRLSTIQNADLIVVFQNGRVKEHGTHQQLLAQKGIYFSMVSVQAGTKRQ

Consider `O=C(N[C@@H]1CC[C@@H](c2cccc(F)c2F)CN(CC(F)(F)F)C1=O)N1CCC(n2c(=O)[nH]c3ncccc32)CC1` [TELCAGEPANT], for which the “Ratio AUC” value in series [1] stood at 1.3%. In series [2], this molecule displayed a fraction unbound of 0.038. Besides, the efflux ratio at 5 µM on MDR1 (ABCB1) is 24.
On to `CN1C[C@@](C)(c2cc(F)cc(F)c2)N(CC#Cc2cnc3c(c2)C[C@@]2(C3)C(=O)Nc3ncccc32)C(=O)C12CCCC2`, for which the values for the SUV in series [3] and in series [4] were 0.7 and 1.3, respectively. In [5], this molecule gave a logD of 3.41. In addition, in series [1], the “Ratio AUC” value is 2.64%. In series [6], the apparent permeability coefficient (Papp) was 17 ×10⁻⁶ cm/s. In series [2], this molecule gave a fraction unbound of 0.031. The efflux ratio at 5 µM at MDR1 (ABCB1) was found to be 1.5. Further, the Ki in series [7] came out at 0.019 nM. Further, the Ratio in series [8] turned out to be 1.9.
Take `CN1C[C@@](C)(c2cc(F)cc(F)c2)N(CC(=O)Nc2cnc3c(c2)C[C@@]2(C3)C(=O)Nc3ncccc32)C(=O)C12CCCC2`: the efflux ratio at 5 µM on MDR1 (ABCB1) is 14. Besides, the Ki in series [7] came to 0.017 nM.
Turning to `CN1C[C@@](C)(c2cc(F)cc(F)c2)N(CCCc2cnc3c(c2)C[C@@]2(C3)C(=O)Nc3ncccc32)C(=O)C12CCCC2`, the values for the SUV in series [3] and in [4] were 0.6 and 1, respectively. The logD in series [5] stood at 3.16. In addition, in series [6], the Papp turned out to be 23 ×10⁻⁶ cm/s. In series [2], this molecule came in with a fraction unbound of 0.061. Moreover, the efflux ratio at 5 µM on MDR1 (ABCB1) was 1.8. Further, in [7], the Ki is 0.045 nM. In addition, the Ratio in [8] came to 1.7.
Consider `CN1C[C@@](C)(c2cc(F)cc(F)c2)N(CC(=O)Nc2ccc3c(c2)C[C@@]2(C3)C(=O)Nc3ncccc32)C(=O)C12CCCC2`, for which the Ratio IC50 in series [9] was determined as 4. Besides, the IC50 in series [10] worked out at 0.39 nM; in [11], 0.097 nM. Further, the Ki turned out to be 0.033 nM in series [12] and 0.046 nM in series [7]. Further, the SUV is recorded as 0.9 in series [3] and 1.7 in series [4]. This molecule also showed a logD in series [5] of 3.39. Also, the “Ratio AUC” value in series [1] came to 3.12%. For the same molecule, in [6], the Papp was 25 ×10⁻⁶ cm/s. This molecule gave a fraction unbound in series [2] of 0.043. Further, the efflux ratio at 5 µM at MDR1 (ABCB1) amounted to 1.7. In addition, the Ratio in series [8] was 2.
As to `CC1(C)NC[C@@](C)(c2cc(F)cc(F)c2)N(CC(=O)Nc2ccc3c(c2)C[C@@]2(C3)C(=O)Nc3ncccc32)C1=O`, the fraction unbound in series [2] amounted to 0.333. Further, the efflux ratio at 5 µM at MDR1 (ABCB1) was found to be 20. The Ki in [7] came out at 0.11 nM.
For `CN1C[C@@](C)(c2cc(F)cc(F)c2)N(CCCc2ccc3c(c2)C[C@@]2(C3)C(=O)Nc3ncccc32)C(=O)C12CCCC2`, the values for the SUV in [3] and in series [4] were 0.6 and 0.8, respectively. The molecule also registered a logD in series [5] of 4.33. Besides, the fraction unbound in series [2] was 0.002. In addition, the Ki in series [7] turned out to be 0.5 nM. In addition, in series [8], the Ratio was found to be 1.3.
As for `C[C@@]1(c2cc(F)cc(F)c2)CNC2(CCCC2)C(=O)N1CC(=O)Nc1ccc2c(c1)C[C@@]1(C2)C(=O)Nc2ncccc21`, in series [1], the “Ratio AUC” value was determined as 6.61%. Besides, the efflux ratio at 5 µM at MDR1 (ABCB1) is 9.3.
On to `CN1C[C@@](C)(c2cc(F)cc(F)c2)N(CC(=O)Nc2ccc3c(c2)C[C@@]2(C3)C(=O)Nc3ncccc32)C(=O)C1(C)C`, for which the figures for the SUV in series [3] and in series [4] were 0.7 and 1.2, respectively. Besides, in series [1], the “Ratio AUC” value is given as 4.79%. Moreover, in series [6], the Papp turned out to be 29 ×10⁻⁶ cm/s. Also, the fraction unbound in series [2] was 0.117; in series [13], 0.4. Also, on MDR1 (ABCB1), the efflux ratio at 5 µM stood at 2.8. The Ki in series [7] is 0.056 nM. Besides, the Ratio in [8] was determined as 1.7.
Regarding `CN1C[C@@](C)(c2cc(F)cc(F)c2)N(C/C=C/c2ccc3c(c2)C[C@@]2(C3)C(=O)Nc3ncccc32)C(=O)C12CCCC2`, the SUV in series [3] came out at 0.7; in [4], 1. The molecule further came in with a logD in [5] of 4.15. Further, in series [1], the “Ratio AUC” value was found to be 0.53%. In series [2], this molecule returned a free fraction (fraction unbound) of 0.002. Further, in series [7], the Ki stood at 0.094 nM. Also, the Ratio in series [8] is 1.4.
Consider `CN1C[C@@H](c2cc(F)cc(F)c2)N(CC(=O)Nc2ccc3c(c2)C[C@@]2(C3)C(=O)Nc3ncccc32)C(=O)C1(C)C`, for which the SUV turned out to be 0.5 in series [3] and 0.7 in series [4]. The Papp in series [6] was 27 ×10⁻⁶ cm/s. Besides, in series [2], the fraction unbound came to 0.205. In addition, the Ki in series [7] amounted to 0.022 nM.
As for `CN1C[C@@](C)(c2cc(F)cc(F)c2)N(C/C=C/c2cnc3c(c2)C[C@@]2(C3)C(=O)Nc3ncccc32)C(=O)C12CCCC2`, the results for the SUV in series [3] and in series [4] were 0.7 and 1.2, respectively. This molecule came in with a log distribution coefficient (logD) in series [5] of 3.36. Besides, the Papp in series [6] is 21 ×10⁻⁶ cm/s. This molecule also returned an unbound share (fraction unbound) in series [2] of 0.051. Moreover, at MDR1 (ABCB1), the efflux ratio at 5 µM came to 2. Moreover, the Ki in [7] turned out to be 0.021 nM. Also, the Ratio in series [8] is 1.7.
In the case of `CN1C[C@@](C)(c2cc(F)cc(F)c2)N(CC#Cc2ccc3c(c2)C[C@@]2(C3)C(=O)Nc3ncccc32)C(=O)C12CCCC2`, the values for the SUV in series [3] and in [4] were 0.7 and 1.1, respectively. In addition, the log distribution coefficient (logD) in series [5] was determined as 4.11. The “Ratio AUC” value in series [1] is recorded as 0.99%. The fraction unbound in series [2] stood at 0.008. Also, in series [7], the Ki turned out to be 0.11 nM. Besides, the Ratio in series [8] came to 1.6.
On to `O=C(CN1C(=O)C2(CCCC2)NC[C@H]1c1cc(F)cc(F)c1)Nc1ccc2c(c1)C[C@@]1(C2)C(=O)Nc2ncccc21` [MK3207], for which, in the series filed under Macaca mulatta, the Bmax was determined as 24 nM. In series [5], this molecule came in with a logD of 2.35. In addition, the “Ratio AUC” value in series [1] was 2.9%. For the same molecule, the Papp in series [6] is 28 ×10⁻⁶ cm/s. Further, the efflux ratio at 5 µM at MDR1 (ABCB1) was 25. The Ratio in [14] was > 1000.
Turning to `CC1(C)NC[C@@H](c2cc(F)cc(F)c2)N(CC(=O)Nc2ccc3c(c2)C[C@@]2(C3)C(=O)Nc3ncccc32)C1=O`, in [1], the “Ratio AUC” value came to 4.35%. Besides, the results for the fraction unbound in [2] and in series [13] were 0.429 and 0.1, respectively. At MDR1 (ABCB1), the efflux ratio at 5 µM was found to be 33. Besides, in [7], the Ki was 0.034 nM.
